From paper PMC10907227 (Nature methods, 2020)
Values after ≈ are worked out from the molar mass of the structure shown. “Also recorded” adds a separate entry of the source.

What was measured:
Antares [1] = biological target: T1, Antares (Oplophorus gracilirostris, UniProt Q9GV45, A31E/A60N/A81I/F95D/I117V/K70R/L54V/L99Q/M102K/N193R/P142E/Q151K/Q38R/Q45L/V71I/Y165I); test: Enzymatic analysis of Antares with furimazine analogs; assay type: biochemical; settings: purified Antares; for Vmax and thereby kcat compared to furimazine: DPBS with 0.01% FBS
[2] = Substrate stability at 37 °C in DPBS with or without 10% FBS; assay type: in vitro ADME
Antares [3] = biological target: T1, Antares; test: Spectral analysis of Antares with furimazine analogs; assay type: biochemical; settings: 400 to 700 nm
Antares [4] = biological target: T1, Antares
[5] = Solubility testing in PEG-300-based injectable formulation; assay type: physicochemical; settings: for Maximum soluble dose: IP injection, injectable formulation; for Relative solubility in the PEG-300-based formulation: comparison in words; for Maximum amount that could be administered IP in the PEG-300 formulation: injection volume limit of ~0.5 mL, mice
Procedure, shortened: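 Formulation: 10% ethanol (v/v), 10% glycerol (v/v), 10% 2-hydroxypropyl-β-cyclodextrin (w/v), 35% PEG-300 (v/v) in water. Pre-weighed compound was dissolved or suspended in ethanol, then combined with the other components and vortexed 15 min to make a 28 mM solution or suspension. […] IP dose was limited by an injection volume of ~0.5 mL.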

Antares [6] = biological target: T1, Antares; test: Decay of Antares luminescence signal over time; assay type: biochemical; settings: purified Antares, 60 min
Antares [7] = biological target: T1, Antares; test: Hydrodynamic transfection and bioluminescence imaging of nude mice; assay type: in vivo
[8] = assay type: in vivo, mice
Procedure, shortened: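 Male C57Bl/6 mice, 4 months old, received three daily IP injections: 12 mg P-407 in 480 µL water; 12 mg P-407 plus 1.7 mg test compound in 480 µL water; or test compound in P-407 at 1.3 or 4.2 µmol. Body weight was tracked. On day 4 mice were euthanized by CO2 and cardiac exsanguination, with terminal blood taken for CBC and serum biochemistry. Lung, liver and kidney were examined histologically.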

physchem = settings: aqueous with cosolvent or surfactant or cyclodextrin
[9] = previously published PEG-300-based aqueous formulation; cited from earlier work
Orange CaMBI [10] = settings: liver; cited from earlier work
Antares [11] = biological target: T1, Antares; settings: limited amount of furimazine that can be administered; cited from earlier work
AkaLuc = AkaLuc with AkaLumine, intrapulmonary locations; cited from earlier work
Orange CaMBI [12] = assay type: in vivo, mice; settings: sustained-release HFz (P-407)
Procedure, shortened: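 Transgenic mice doubly hemizygous for albumin-Cre and CAG-LSL-Orange CaMBI 110, abdominal hair removed, anesthetized with IP ketamine 200 mg/kg in 100 µL water. Test compound given with poloxamer-407 in 480 µL water. Imaged in a lab-built system, time-lapse with <1 s exposures on a consumer digital camera, with vasopressin given. Decay fitted as monoexponential.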

[13] = 1.3 μmol IP, PEG-300 formulation, mouse liver

O=c1c(Cc2ccco2)nc2c(Cc3ccccc3)[nH]c(-c3cccc(O)c3F)cn1-2 [compound D, 8-benzyl-6-(2-fluoro-3-hydroxyphenyl)-2-(furan-2-ylmethyl)imidazo[1,2-a]pyrazin-3(7H)-one]
Vmax and thereby kcat compared to furimazine (Antares [1]): improved Vmax and thereby kcat versus furimazine | Stability in serum compared to furimazine [2]: retaining the improved stability in serum | Effect on emission spectrum of Antares (Antares [3]): do not alter the emission spectrum of Antares | Signal output compared with HFz (Antares [4]; [13]): brighter signal outputs than HFz

O=c1c(Cc2ccco2)nc2c(Cc3ccccc3)[nH]c(-c3ccc(O)cc3)cn1-2 [compound A, 8-benzyl-2-(furan-2-ylmethyl)-6-(4-hydroxyphenyl)imidazo[1,2-a]pyrazin-3(7H)-one]
Appearance at 28 mM in the PEG-300-based formulation ([5]; 28 mM, backlit image): insoluble pellet | Decrease of light output over time compared with the other substrates (Antares [6]): decreased more rapidly over time | Total integrated output compared with furimazine (Antares [4]; 1.3 μmol IP, PEG-300 vehicle, liver): more total integrated output

Nc1cccc(-c2cn3c(=O)c(Cc4ccco4)nc-3c(Cc3ccccc3F)[nH]2)c1F [compound F, 6-(3-amino-2-fluorophenyl)-8-(2-fluorobenzyl)-2-(furan-2-ylmethyl)imidazo[1,2-a]pyrazin-3(7H)-one]
Vmax and thereby kcat compared to compound E (Antares [1]): higher Vmax and thereby kcat | Brightness compared with AkaLuc with AkaLumine (Antares [7]; 1.3 μmol FFz IP, not statistically significant): tended to produce more brightness | Body weight, blood chemistry, or histology ([8]; 1.3 μmol FFz in P-407 daily for three days): No abnormalities | Blood chemistry ([8]; 4.2 μmol FFz, daily for three days): abnormal blood chemistry | Dose that can be safely administered ([8]; in P-407, IP, mice): 1.3 µmol | Peak signal compared to compound E (Antares [4]; 1.3 μmol, in vivo): further increase in peak signal | Light from mouse liver, 1.3 μmol FFz compared with 4.2 μmol HFz (Antares [4]; IP): more light | Light, 4.2 μmol compared with 1.3 μmol of FFz (Antares [4]; IP): more light | solubility (physchem): 8.8 mM (≈ 3810 µg/mL)

Oc1c(Cc2ccccc2)nc2c(-c3ccncc3)nc(-c3ccccc3)cn12 [8pyDTZ, reference compound]
Maximum soluble dose [5]: 4 µmol

Nc1cccc(-c2cn3c(=O)c(Cc4ccco4)nc-3c(Cc3ccccc3)[nH]2)c1F [compound E, 6-(3-amino-2-fluorophenyl)-8-benzyl-2-(furan-2-ylmethyl)imidazo[1,2-a]pyrazin-3(7H)-one]
Vmax and thereby kcat compared to furimazine (Antares [1]): improved Vmax and thereby kcat versus furimazine | Stability in serum compared to furimazine [2]: retaining the improved stability in serum | Effect on emission spectrum of Antares (Antares [3]): do not alter the emission spectrum of Antares | Improvement of signal output over HFz (Antares [4]; [13]): approximately three-fold | Signal output compared with HFz (Antares [4]; [13]): brighter signal outputs than HFz

O=c1c(Cc2ccco2)nc2c(Cc3ccccc3)[nH]c(-c3ccccc3)cn1-2 [furimazine]
Solubility in the PEG-300-based formulation ([5]; 35% PEG-300, 10% ethanol, 10% glycerol, 10% hydroxypropylcyclodextrin in water): 2.8 mM (≈ 1070 µg/mL) | Relative solubility in the PEG-300-based formulation [5]: more soluble than DTZ | Maximum dosage limited by poor aqueous solubility [9]: 1.3 µmol | Duration of previous Orange CaMBI imaging sessions (Orange CaMBI [10]): ≤ 6 min | Photon output of Antares relative to FLuc in vivo (Antares [11]): ~ three-fold

CN(C)c1ccc(/C=C/C=C/C2=N[C@@H](C(=O)O)CS2)cc1 [AkaLumine]
Detectable light per reporter molecule relative to FLuc and D-luciferin (AkaLuc): ~ 13 times

O=c1c(Cc2ccco2)nc2c(Cc3ccccc3)[nH]c(-c3cccc(O)c3)cn1-2 [compound B, 8-benzyl-2-(furan-2-ylmethyl)-6-(3-hydroxyphenyl)imidazo[1,2-a]pyrazin-3(7H)-one]
Relative solubility in the PEG-300-based formulation [5]: noticeably more soluble than compounds A and C | Maximum amount that could be administered IP in the PEG-300 formulation [5]: up to 13.3 μmol | kcat/KM compared to furimazine (Antares [1]): higher kcat/KM | Integrated signal over 20 min compared with Antares2-DTZ (Antares [7]; 4.2 μmol HFz IP): significantly exceed that of Antares2-DTZ | Integrated signal over 20 min compared with LumiScarlet-8pyDTZ (Antares [7]; 4.2 μmol HFz IP): appeared higher than that of LumiScarlet-8pyDTZ, but narrowly missed statistical significance | Persistence of emission (Antares [7]; 4.2 μmol HFz IP, 20 min): uniquely sustained emission | Time signals were bright enough to be seen by the naked eye in the dark (Orange CaMBI [12]): > 1 h | Time of peak brightness after substrate injection (Orange CaMBI [12]; liver): 24 min | Time after injection at which brightness dropped to half of its peak (Orange CaMBI [12]; monoexponential kinetics): ~ 60 min | Gross examination of organs and histology of liver, lung and kidney ([8]; HFz with P-407, three daily IP injections, listed as HFz): no signs of toxicity; also recorded: no abnormalities were found | Saturating dose (Antares [4]; IP, PEG-300 formulation, liver): 4.2 µmol | Light (brightness) relative to the maximum/saturating dose of furimazine (Antares [4]; substrate at saturating (maximal) dose, IP, Antares-expressing transgenic mice): approximately four-fold

O=c1c(Cc2ccccc2)nc2c(-c3ccccc3)[nH]c(-c3ccccc3)cn1-2 [DTZ, diphenylterazine, reference compound]
Maximum soluble dose [5]: 1 µmol

Nc1cccc(-c2cn3c(=O)c(Cc4ccco4)nc-3c(Cc3ccccc3)[nH]2)c1 [compound C, 6-(3-aminophenyl)-8-benzyl-2-(furan-2-ylmethyl)imidazo[1,2-a]pyrazin-3(7H)-one]
Maximum amount that could be administered IP in the PEG-300 formulation [5]: 4.2 µmol
